# High-throughput results as filed in PubChem BioAssay.
# In the library only some 4.9% were active in any assay of this set; here they are far more common.
# HSF1 inh: HSF1 inhibitors in luciferase reporter cells, primary screen, cell-based, NIH3T3, luminescence | actives 0.77% (n = 300,000) | activity change, negative = inhibition, % at 7.5 µM (by protocol) | AID 2098, 2009 | NIH3T3-HGL HSE-luciferase, MG132-induced, luminescence 8 h; active compounds read low;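 active = more than half of replicate wells show activity change below -50%, luminescence cut by over half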;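 also: luciferase reports HSF-1 transcriptional activity via heat shock element; 0% = median of DMSO wells and -100% = zero luminescence signal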
# Lipid droplet: inhibitors of hepatocyte lipid droplet formation, primary screen, imaging, high-throughput imaging, BODIPY stain | AML12 mouse hepatocytes, oleate lipid droplets | inhibition, % at 6.5 µM | actives 0.4% (n = 240,000) | AID 1656, 2009;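 active = lipid droplet intensity inhibited by at least 50%, with more than 500 cells counted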
#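 System: AML12 hepatocytes (mouse). Probe or stimulus: oleic acid at 100 µM to induce lipid droplet formation. Times: overnight treatment with compound plus oleate. Detection: Image-based BODIPY and DAPI two-channel analysis. Evaluation: percent inhibition of filter-corrected integrated lipid droplet intensity per well.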
# HSF-1 act: HSF-1 activators, primary screen, NIH3T3-HGL cells, MG132 stress, luminescence, single point | NIH3T3-HGL HSF-1 luciferase reporter, 8 h; 100% = twice DMSO control signal | activation, % at 9 µM | actives 1.7% (n = 300,000) | AID 504408, 2011;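 active = mean replicate activation of at least 50% with a set share of replicates each reaching 50%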;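 also: 0% = median of the neutral control wells and 100% = twice that signal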
# PHOSPHO1 block: PubChem AID 1565 | recombinant PHOSPHO1, absorbance phosphatase assay | inhibition, % at 13.3 µM | actives 1.1% (n = 290,000); in the data active = inhibition above about 60%
# CHT block: inhibitors of human choline transporter CHT; CHT-expressing cells, membrane potential dye, choline response; active compounds read low; B-score at 10 µM; actives 0.86% (n = 310,000);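 active = B-score over 3 SD under the library average, and starting fluorescence ratio not unusually high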;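 also: choline stimulus applied at its EC90 after an EC20 pre-addition; B-score computed on integrated fluorescence ratio after choline addition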
# Target sequence (Q9GZV3 whole entry, looked up): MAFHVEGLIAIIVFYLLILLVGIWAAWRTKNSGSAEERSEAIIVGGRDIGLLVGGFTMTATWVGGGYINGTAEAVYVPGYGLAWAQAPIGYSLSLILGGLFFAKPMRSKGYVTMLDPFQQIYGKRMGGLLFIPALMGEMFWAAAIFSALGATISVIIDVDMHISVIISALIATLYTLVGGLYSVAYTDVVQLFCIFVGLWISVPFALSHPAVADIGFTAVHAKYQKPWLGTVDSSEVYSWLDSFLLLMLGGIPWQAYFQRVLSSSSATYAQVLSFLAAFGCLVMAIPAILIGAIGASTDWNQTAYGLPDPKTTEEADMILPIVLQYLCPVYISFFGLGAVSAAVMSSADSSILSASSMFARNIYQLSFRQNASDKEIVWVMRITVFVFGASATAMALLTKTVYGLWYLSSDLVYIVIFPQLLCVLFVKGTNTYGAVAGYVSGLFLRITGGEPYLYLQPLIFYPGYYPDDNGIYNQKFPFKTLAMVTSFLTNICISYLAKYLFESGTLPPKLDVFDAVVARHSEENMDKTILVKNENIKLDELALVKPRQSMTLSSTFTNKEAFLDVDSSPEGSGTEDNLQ
# CHT PAM: CHT positive allosteric modulators, primary screen, cell-based, membrane potential dye, choline EC20. CHT-expressing cells; active compounds read high; LV-AA mutant CHT in HEK293 cells. actives 0.49% (n = 310,000). B-score at 10 µM;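 active = initial fluorescence not abnormally high and integrated response B-score, plate-corrected, over 3 SD above library mean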
# Lipid drop inh: hepatocyte lipid droplet accumulation inhibitors, confirmation, imaging, AML12 mouse hepatocytes, single concentration, high-content. shares compounds with Lipid droplet. BODIPY lipid droplet imaging; droplets induced with 100 µM oleic acid. inhibition, % at 5.2 µM. actives 65% (n = 870). AID 463183, 2010;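 active = inhibition of lipid droplet metric at least 50%, with more than 300 cells in each of four replicates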;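 also: plate controls were DMSO with oleic acid for no effect and 5 µM Triacsin-C for full effect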
# AML12 cytotox: AML12 hepatocyte cytotoxicity, counter-screen for hepatic lipid droplet formation project, imaging, DAPI nuclear morphology imaging. actives 3% (n = 870). AID 463200, 2010. z-score at 5 µM. AML12 mouse hepatocytes; active compounds read high; cells fed 100 µM oleate overnight. shares compounds with Lipid droplet; in the data active = z-score above about 6.3;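 also: compound exposure lasted overnight at 37 °C before fixation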
# AML12 tox ATP: AML12 hepatocyte cytotoxicity, confirmation, cytotoxicity control for hepatic lipid droplet formation project, cell-based, single concentration; shares compounds with Lipid droplet; AML12 mouse hepatocyte viability, ATP luminescence; cells loaded with 100 µM oleic acid; AID 463219, 2010; cytotoxicity, % at 50 µM; 530 tested, under 10 active;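 active = cytotoxicity above 50% in each of four replicates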;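 also: compound exposure lasted overnight at 37 °C before the ATP read; 0% = DMSO-treated cells and 100% = wells with no cells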
# An asterisk follows results filed as active; i = inactive; · = not tested or not shown; ! = not confirmed by another sample.
SMILES,HSF1 inh,Lipid droplet,HSF-1 act,PHOSPHO1 block,CHT block,CHT PAM,Lipid drop inh,AML12 cytotox,others
O=C(CN1C(=O)NC2(CCOc3ccccc32)C1=O)c1ccc(Br)cc1 (stereo not given),8,66*,-13,42,i,i,102*,0.18,AML12 tox ATP=16
COc1ccc(N(CC(=O)NC2CCCC2)C(=O)Cn2nnc(-c3ccc(OC)c(OC)c3)n2)c(OC)c1,-4,-23,-18,17,i,i,·,·,
COc1cccc(CN2CC(C(=O)N(C)Cc3nc(C)cs3)CCC2=O)c1 (stereo not given),3,11,15,17,·,·,·,·,
CS(=O)(=O)Nc1ccc(C(=O)Nc2ccccc2C(=O)NCc2ccco2)cc1,-2,57*,0,37,i,i,-3,-0.51,
CCOc1ccc(CCNC(=O)CCS(=O)(=O)c2ccc(C)cc2)cc1OCC,-2,102*,-11,24,i,i,95*,-0.82,AML12 tox ATP=8
CCOc1cc(C(=S)N2CCCC2)ccc1OC,-4,·,3,18,i,i,·,·,
CCC(C)(C)NC(=O)C(c1sccc1C)N(Cc1ccco1)C(=O)c1csnn1 (stereo not given),1,58*,6,42,i,i,70*,-0.47,AML12 tox ATP=12
COc1ccc(CC(=O)Nc2oc(-c3ccccc3)c(-c3ccccc3)c2C#N)cc1OC,0,97*,12,-13,i,i,110*,-0.015,AML12 tox ATP=3
Cc1cc(C)nc(NS(=O)(=O)c2ccc(NC(=O)c3ccccc3C)cc2)n1,2,-6,4,18,i,i,·,·,
CCOc1ccc(CCNC(=O)CSc2cc(=O)n(C)c3cc(Cl)ccc23)cc1OCC,-1,78*,-3,1,i,i,78*,-0.28,AML12 tox ATP=-1
O=C1c2ccccc2C(O)(c2ncc[nH]2)N1CCc1ccccc1 (stereo not given),-1,-24,7,10,i,i,·,·,
Cn1c(SCc2ccc(C(=O)Nc3nccs3)cc2)nnc1-c1ccccc1,13,-1,29,-15,i,i,·,·,
O=C(NCCO)c1cc2ccccc2cc1O,-14,50*!,0,16,i,i,7,-0.75,
CCCCN1C(=O)/C(=C/C=C2\Oc3ccccc3N2CC)SC1=S,4,69*,-15,37,·,·,113*,-0.5,AML12 tox ATP=14
COC(C[C@@H](O)C[C@@H](O)COCc1ccccc1)OC,-3,113*,-2,26,·,·,1,0.34,
O=C(O)CCn1c2c(c3ccccc31)CCCC2,-1,-2,9,16,i,i,·,·,
O=C1NCCN/C1=C\C(=O)c1ccc(Br)cc1,22,10,40,12,i,i,·,·,
CCOc1ccccc1NC(=O)N1CCCC1C(=O)Nc1ccc(-n2cnnn2)c(C)c1 (stereo not given),6,74*,3,-32,i,i,97*,0.38,AML12 tox ATP=-4
CCOc1ccc(CCNC(=O)CCC(=O)N2CCOc3ccccc32)cc1OCC,-4,83*,-18,15,i,i,111*,-0.36,AML12 tox ATP=17
COc1cccc(CNC(=O)CCNC(=O)C2CCN(S(=O)(=O)c3ccccc3)CC2)c1,-1,60*,7,3,i,i,81*,-0.74,AML12 tox ATP=13
Cc1nnc(SCC(=O)Nc2cc(-c3cc(C)c(C)cc3C)nn2-c2ccccc2)s1,5,78*,6,-16,i,i,89*,-0.66,AML12 tox ATP=-7
Cc1ccc(CCNC(=O)c2cc(C)nn2-c2ccccc2)cc1,4,-48,31,27,i,i,·,·,
CC(=O)NC(CC(=O)N(C)C1CCCCC1)c1ccccc1 (stereo not given),-5,7,11,28,i,i,·,·,
COc1ccc(C2=NS(=O)(=O)N(C)C(C(=O)N3CCC(C)CC3)=C2)cc1,8,-1,-4,23,i,i,·,·,
CC(C)CCOc1ccc(C(=O)NCC(c2ccco2)N(C)C)cc1 (stereo not given),7,54*,23,13,i,i,-3,-0.15,
SMILES,HSF1 inh,Lipid droplet,HSF-1 act,PHOSPHO1 block,CHT block,CHT PAM,Lipid drop inh,AML12 cytotox,others
FC(F)(F)c1cc(-c2ccccc2)nc(N2CCCCC2)n1,-2,0,-3,11,i,i,·,·,
CN1CCN(Cc2cccc(Oc3ccccc3)c2)CC1,-1,7,-2,11,i,i,·,·,
COc1ccc(C(C)=O)cc1COC(=O)CNC(=O)c1ccccc1F,-4,13,4,7,i,i,·,·,
Cc1ccc(S(=O)(=O)NCc2ccc(C(=O)NC3CC3)cc2)cc1,-8,60*,-17,22,i,i,63,0.074,AML12 tox ATP=8
CCN1CCN(Cc2ccc(NC(=O)c3ccc(C)c(NC(=O)C(=O)c4c[nH]c5ccccc45)c3)cc2C(F)(F)F)CC1,-41,63*,-52,-7,i,i,0,6.3*,
CC(=O)c1ccc(NC(=O)c2cccc(S(=O)(=O)N3CCN(C)CC3)c2)cc1,-3,10,27,-1,i,i,·,·,
COc1ccc(F)cc1CN1CCN(c2ncnc3scc(-c4ccccc4)c23)CC1,-3,56*,4,56,i,i,-3,0.65,
Cc1cccnc1NC1(C(F)(F)F)N=C(c2ccccc2)NC1=O (stereo not given),-1,·,-2,38,i,i,·,·,
COc1cccc2cc(C(=O)NCC3CCCO3)c(=O)oc12 (stereo not given),13,-5,-3,-1,i,i,·,·,
O=c1c2ccccc2[nH]c(=S)n1CCCN1CCN(c2ccccc2)CC1,2,·,7,6,i,i,·,·,
Cc1ccc2cc(/C=N/NC(=O)c3ccccc3O)c(Cl)nc2c1,-1,-14,-10,1,i,i,·,·,
